Source: ChEMBL document CHEMBL1126018, “Syntheses and 5-HT2 antagonist activity of bicyclic 1,2,4-triazol-3(2H)-one and 1,3,5-triazine-2,4(3H)-dione derivatives” (J Med Chem, 1992)

Tests used:
[1] = biological target: T1, Adrenergic receptor alpha-1 (Rattus norvegicus) (UniProt P15823+P23944+P43140); assay: In vitro antagonistic activity against the contraction induced by phenylephrine through Alpha-1 adrenergic receptor in rat thoracic aortic strips; NC = non-competitive inhibition; format: functional
Method in brief: (§1)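 Rat thoracic aortic strips, isometric tension; equilibrated 120 min, primed with 60 mM KCl. Cumulative phenylephrine (0.01-10 μM) curve, wash, 1 h later second cumulative curve with test drug present. pA2 from the concentration-response curves where blockade is competitive (otherwise noncompetitive); single determination.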

[2] = biological target: T2, Serotonin 2 (5-HT2) receptor (Rattus norvegicus) (UniProt P30994+P08909+P14842); assay: In vivo inhibitory activity of 10 mg/kg compound in rats against elevation of BP caused by 5-HT (300 ug/kg, iv) through 5-hydroxytryptamine 2 receptor 1 hr after oral administration; format: functional, organism-based; set-up: dose 10 mg/kg
Method in brief: (§2)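 Male SD rats anesthetized with urethane (1 g/kg ip) plus alpha-chloralose (80 mg/kg ip). Carotid arterial catheter to a pressure transducer, venous catheter for injection. After oral drug or vehicle, 5-HT 300 μg/kg iv. The pressor phase following the brief hypotensive phase was measured and expressed as % inhibition, mean ± SEM.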

[3] = biological target: T3, Serotonin 2 (5-HT2) receptor (Rattus norvegicus, UniProt P30994+P08909+P14842); assay: In vitro antagonistic activity tested against the contraction induced by 5-HT through 5-hydroxytryptamine 2 receptor in rat thoracic aortic strips; format: functional
[4] = biological target: T1, Adrenergic receptor alpha-1 (Rattus norvegicus); assay: In vivo inhibitory activity in rats against elevation of blood pressure caused by phenylephrine (30 ug/kg, iv) through Alpha-1 adrenergic receptor, after 1 hr oral administration at dose of 10 mg/kg; format: functional, organism-based; set-up: dose 10 mg/kg
Method in brief: (§3)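 Male SD rats under urethane (1 g/kg ip) and alpha-chloralose (80 mg/kg ip). Blood pressure recorded via carotid catheter and transducer, iv dosing via venous catheter. After oral drug or vehicle, phenylephrine 30 μg/kg iv. The pressor rise was expressed as % inhibition, mean ± SEM.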

[5] = tested on: Mus musculus; assay: The inhibition of compound was measured for 5 min in head twitches of mice induced by 5-HTP(100 mg/kg, ip) at the dose of 10 mg/kg; format: functional
Method in brief: (§4)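 Mice received drug orally 1 h before 5-HTP (100 mg/kg ip). Head twitches were counted for 5 or 8 min, starting 30 min after 5-HTP. Results are % inhibition versus controls (n = 6), with n = 4 per treated dose.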

[6] = biological target: T4, Adrenergic receptor alpha-1 (Rattus norvegicus, UniProt P15823+P23944+P43140); assay: In vitro antagonistic activity tested against the contraction induced by phenylephrine through Alpha-1 adrenergic receptor in rat thoracic aortic strips; format: functional; method in brief: as §1
T4 sequence (P15823 whole entry): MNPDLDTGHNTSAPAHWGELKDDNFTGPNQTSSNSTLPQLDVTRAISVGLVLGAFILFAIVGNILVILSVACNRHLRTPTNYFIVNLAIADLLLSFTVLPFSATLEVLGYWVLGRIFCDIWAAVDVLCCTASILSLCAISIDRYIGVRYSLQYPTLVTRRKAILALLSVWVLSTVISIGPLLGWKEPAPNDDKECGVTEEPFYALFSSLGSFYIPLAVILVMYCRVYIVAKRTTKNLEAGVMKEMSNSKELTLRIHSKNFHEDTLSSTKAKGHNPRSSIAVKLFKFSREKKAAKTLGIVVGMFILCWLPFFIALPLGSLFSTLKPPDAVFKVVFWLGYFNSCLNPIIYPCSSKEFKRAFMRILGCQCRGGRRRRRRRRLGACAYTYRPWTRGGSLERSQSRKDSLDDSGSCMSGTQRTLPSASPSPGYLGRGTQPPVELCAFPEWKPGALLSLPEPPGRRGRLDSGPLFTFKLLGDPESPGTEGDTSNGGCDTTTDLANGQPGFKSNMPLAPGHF
T4 sequence (P23944 whole entry): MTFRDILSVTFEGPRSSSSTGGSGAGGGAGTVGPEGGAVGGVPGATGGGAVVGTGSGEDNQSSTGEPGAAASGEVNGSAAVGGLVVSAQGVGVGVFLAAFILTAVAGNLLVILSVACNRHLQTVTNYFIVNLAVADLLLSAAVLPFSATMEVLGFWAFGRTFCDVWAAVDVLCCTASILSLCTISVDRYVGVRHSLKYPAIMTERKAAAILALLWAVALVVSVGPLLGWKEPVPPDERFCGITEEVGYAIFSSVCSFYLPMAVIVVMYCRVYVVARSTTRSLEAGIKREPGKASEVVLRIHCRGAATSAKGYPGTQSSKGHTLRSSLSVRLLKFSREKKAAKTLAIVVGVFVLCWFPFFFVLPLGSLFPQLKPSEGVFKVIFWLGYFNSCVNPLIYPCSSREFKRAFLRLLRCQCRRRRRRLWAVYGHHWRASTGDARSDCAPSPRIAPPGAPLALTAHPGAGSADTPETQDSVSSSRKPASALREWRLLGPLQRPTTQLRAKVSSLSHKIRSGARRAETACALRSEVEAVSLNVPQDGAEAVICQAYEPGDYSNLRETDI
T4 sequence (P43140 whole entry): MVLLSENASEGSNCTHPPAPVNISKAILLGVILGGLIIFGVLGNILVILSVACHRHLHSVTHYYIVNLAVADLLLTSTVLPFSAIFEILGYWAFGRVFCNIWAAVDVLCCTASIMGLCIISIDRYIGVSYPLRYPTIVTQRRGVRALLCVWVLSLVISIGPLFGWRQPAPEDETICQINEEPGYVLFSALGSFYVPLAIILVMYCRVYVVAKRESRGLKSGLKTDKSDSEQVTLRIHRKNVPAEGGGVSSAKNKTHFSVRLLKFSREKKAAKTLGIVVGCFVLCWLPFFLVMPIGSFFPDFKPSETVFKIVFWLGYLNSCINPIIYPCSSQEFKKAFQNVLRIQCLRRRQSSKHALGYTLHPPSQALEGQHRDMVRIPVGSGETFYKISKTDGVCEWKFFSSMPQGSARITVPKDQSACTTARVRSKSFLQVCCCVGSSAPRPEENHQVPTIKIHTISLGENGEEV

[7] = tested on: Mus musculus; assay: The inhibition of compound was measured for 5 min in head twitches of mice induced by 5-HTP(100 mg/kg, ip) at the dose of 1 mg/kg; format: functional; method in brief: as §4
[8] = tested on: Mus musculus; assay: The inhibition of compound was measured for 5 min in head twitches of mice induced by 5-HTP(100 mg/kg, ip) at the dose of 3 mg/kg; format: functional; method in brief: as §4
[9] = biological target: T3, Serotonin 2 (5-HT2) receptor; assay: (§5) In vitro antagonistic activity against the contraction induced by 5-HT through 5-hydroxytryptamine 2 receptor in rat thoracic aortic strips; format: functional
Method in brief: as §1, with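 “5-HT (0.1-100” for “phenylephrine (0.01-10”, “cumulative 5-HT” for “cumulative”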

[10] = biological target: T2, Serotonin 2 (5-HT2) receptor (Rattus norvegicus); assay: In vitro antagonistic activity against the contraction induced by 5-HT through 5-hydroxytryptamine 2 receptor in rat thoracic aortic strips; NC=non competitive antagonism; format: functional; details: filed as antagonist
Method in brief: as §1, with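 “5-HT (0.1-100” for “phenylephrine (0.01-10”, “cumulative 5-HT” for “cumulative”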

[11] = tested on: Serotonin 2 (5-HT2) receptor (Rattus norvegicus); assay: In vivo inhibitory activity in rats against elevation of blood pressure caused by 5-HT (300 ug/kg, iv) through 5-HT2 receptor after 3h of oral administration at the dose of 3 mg/kg
[12] = biological target: T2, Serotonin 2 (5-HT2) receptor (Rattus norvegicus); assay: In vivo inhibitory activity of 10 mg/kg compound in rats against elevation of BP caused by 5-HT (300 ug/kg, iv) through 5-hydroxytryptamine 2 receptor 3h after oral administration; format: functional, organism-based; set-up: dose 10 mg/kg; method in brief: as §2
[13] = biological target: T4, Adrenergic receptor alpha-1; assay: In vitro antagonistic activity against the contraction induced by phenylephrine through alpha-1 receptor in rat thoracic aortic strips; format: functional; method in brief: as §1
[14] = biological target: T2, Serotonin 2 (5-HT2) receptor (Rattus norvegicus); assay: as §5; format: functional; details: concentration not given here
Method in brief: as §1, with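 “5-HT (0.1-100” for “phenylephrine (0.01-10”, “cumulative 5-HT” for “cumulative”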

[15] = tested on: Mus musculus; assay: The inhibition of compound was measured for 5 min in head twitches of mice induced by 5-HTP(100 mg/kg, ip) at the dose of 30 mg/kg; format: functional; method in brief: as §4
[16] = biological target: T2, Serotonin 2 (5-HT2) receptor (Rattus norvegicus); assay: In vivo inhibitory activity of 3 mg/kg compound in rats against elevation of BP caused by 5-HT (300 ug/kg, iv) through 5-hydroxytryptamine 2 receptor 1 hr after oral administration; format: functional, organism-based; set-up: dose 3 mg/kg; method in brief: as §2
[17] = biological target: T1, Adrenergic receptor alpha-1 (Rattus norvegicus); assay: In vivo inhibitory activity in rats against elevation of blood pressure caused by phenylephrine (30 ug/kg, iv) through alpha-1 receptor after 3h of oral administration at the dose of 10 mg/kg; format: functional, organism-based; set-up: dose 10 mg/kg; method in brief: as §3
[18] = biological target: T1, Adrenergic receptor alpha-1 (Rattus norvegicus); assay: In vitro antagonistic activity against the contraction induced by phenylephrine through Alpha-1 adrenergic receptor in rat thoracic aortic strips; format: functional; details: concentration not given here; method in brief: as §1
[19] = biological target: T2, Serotonin 2 (5-HT2) receptor (Rattus norvegicus); assay: In vivo inhibitory activity of 3 mg/kg compound in rats against elevation of BP caused by 5-HT (300 ug/kg, iv) through 5-hydroxytryptamine 2 receptor 3h after oral administration; format: functional, organism-based; set-up: dose 3 mg/kg; method in brief: as §2
[20] = biological target: T1, Adrenergic receptor alpha-1 (Rattus norvegicus); assay: In vivo inhibitory activity in rats against elevation of blood pressure caused by phenylephrine (30 ug/kg, iv) through Alpha-1 adrenergic receptor after 1 hr of oral administration at the dose of 10 mg/kg; format: functional, organism-based; set-up: dose 10 mg/kg; method in brief: as §3

T2 sequence (P08909 whole entry, looked up): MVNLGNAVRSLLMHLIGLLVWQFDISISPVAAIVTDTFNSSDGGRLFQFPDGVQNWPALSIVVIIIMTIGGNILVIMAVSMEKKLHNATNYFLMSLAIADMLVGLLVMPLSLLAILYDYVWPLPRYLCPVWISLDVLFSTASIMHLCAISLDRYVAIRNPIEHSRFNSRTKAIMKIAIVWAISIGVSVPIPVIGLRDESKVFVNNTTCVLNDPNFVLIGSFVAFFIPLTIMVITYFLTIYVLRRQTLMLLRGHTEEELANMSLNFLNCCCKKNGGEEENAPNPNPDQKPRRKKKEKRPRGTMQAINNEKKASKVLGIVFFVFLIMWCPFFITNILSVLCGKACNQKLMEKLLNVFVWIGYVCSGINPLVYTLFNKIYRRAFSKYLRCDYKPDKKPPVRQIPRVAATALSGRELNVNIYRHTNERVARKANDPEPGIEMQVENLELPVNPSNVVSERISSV
T2 sequence (P14842 whole entry, looked up): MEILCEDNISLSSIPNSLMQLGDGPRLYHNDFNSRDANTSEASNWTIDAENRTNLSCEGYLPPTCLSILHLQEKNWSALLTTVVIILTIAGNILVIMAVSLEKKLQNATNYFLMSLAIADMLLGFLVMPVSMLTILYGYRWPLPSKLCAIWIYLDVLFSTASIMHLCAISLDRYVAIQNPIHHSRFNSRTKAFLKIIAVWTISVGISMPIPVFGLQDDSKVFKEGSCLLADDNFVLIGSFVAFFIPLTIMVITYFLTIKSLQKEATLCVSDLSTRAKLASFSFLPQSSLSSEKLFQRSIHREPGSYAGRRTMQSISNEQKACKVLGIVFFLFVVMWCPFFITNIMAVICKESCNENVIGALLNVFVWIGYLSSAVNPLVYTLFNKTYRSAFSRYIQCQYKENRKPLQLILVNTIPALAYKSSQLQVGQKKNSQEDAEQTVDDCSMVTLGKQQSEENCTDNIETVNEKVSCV
T2 sequence (P30994 whole entry, looked up): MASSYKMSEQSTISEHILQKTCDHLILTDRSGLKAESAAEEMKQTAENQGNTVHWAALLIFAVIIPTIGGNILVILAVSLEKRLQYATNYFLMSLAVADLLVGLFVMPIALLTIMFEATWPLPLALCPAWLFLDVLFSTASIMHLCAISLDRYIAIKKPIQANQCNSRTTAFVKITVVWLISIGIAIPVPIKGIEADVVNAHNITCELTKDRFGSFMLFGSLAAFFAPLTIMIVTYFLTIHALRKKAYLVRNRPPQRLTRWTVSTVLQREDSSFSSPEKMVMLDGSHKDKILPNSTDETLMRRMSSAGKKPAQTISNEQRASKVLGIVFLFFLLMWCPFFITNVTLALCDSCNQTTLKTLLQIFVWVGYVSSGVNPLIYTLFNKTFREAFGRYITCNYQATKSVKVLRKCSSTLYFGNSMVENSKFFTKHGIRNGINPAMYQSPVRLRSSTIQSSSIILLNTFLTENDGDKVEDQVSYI

Row | pA2 [1] | inhibition [2] | pA2 [3] | pA2 [6] | SMILES | inhibition [4] | inhibition in vivo at 10 mg/kg [5] | inhibition in vivo at 3 mg/kg [8] | also measured
1 | Non-competitive inhibition |  |  |  | O=C(c1ccc(F)cc1)C1CCN(CCn2nc3n(c2=O)CCCCC3)CC1 |  |  |  | pA2 [10]: Non-competitive antagonist
2 |  |  | 8.6 |  | O=c1n(CCN2CCC(=C(c3ccc(F)cc3)c3ccc(F)cc3)CC2)nc2n1CCCC2 |  | 55% | 13% | inhibition [11]: 11%; inhibition [12]: 87%; pA2 [13]: 7; inhibition [14]: 96%; inhibition in vivo at 30 mg/kg [15]: 85%; inhibition [16]: 76%; inhibition [17]: 4%; inhibition [18]: 14%; inhibition [19]: 78%; inhibition [20]: 14%

Continued, compound first:

Row | SMILES | pA2 [1] | inhibition [2] | pA2 [3] | pA2 [6] | inhibition [4] | inhibition in vivo at 10 mg/kg [5] | inhibition in vivo at 3 mg/kg [8] | also measured
3 | O=C(c1ccc(F)cc1)C1CCN(CCn2c(=O)nc3sccn3c2=O)CC1 | Non-competitive inhibition | 79% | 7.9 |  | 50% |  |  | 
4 | Cc1nc2sccn2c(=O)c1CCN1CCC(=C(c2ccc(F)cc2)c2ccc(F)cc2)CC1 [RITANSERIN] |  |  |  | 7.5 | 7% | 100% | 95% | inhibition in vivo at 1 mg/kg [7]: 80%
5 | O=C(c1ccc(Cl)cc1)C1CCN(CCn2nc3n(c2=O)CCCC3)CC1 |  | 83% |  | 7.2 | 16% |  |  | pA2 [9]: 7.2
